Consider 18 compounds from ChEMBL document CHEMBL1143669, “Triterpene acids from Poria cocos and their anti-tumor-promoting effects” (2007).

Active and inactive are the calls of the source. The rule behind the calls is not given here.

In assay [1] the test system is Raji. Nature of the assay: Cell viability of Raji cells. Type of assay: functional, Homo sapiens. The gist of the method: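 Raji cells were exposed to test compound at 32 nmol, a 1000:1 mol ratio to TPA, and cell viability (%) was scored in the EBV-EA activation system.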
For assay [2], the system named is Human gammaherpesvirus 4. Put plainly: Effect on TPA-induced Epstein-Barr virus early antigen activation in Raji cells at 500 mol ratio/32 pmol TPA relative to control.
Assay [3] deals with Human gammaherpesvirus 4. Put plainly: Effect on TPA-induced Epstein-Barr virus early antigen activation in Raji cells at 1000 mol ratio/32 pmol TPA relative to control.
Assay [4] concerns Human gammaherpesvirus 4. Put plainly: Inhibition of TPA-induced Epstein-Barr virus early antigen activation in Raji cells at 10 mol ratio/32 pmol TPA relative to control; values are per cent of control.
Assay [5] relates to Human gammaherpesvirus 4. Nature of the assay: Inhibition of TPA-induced Epstein-Barr virus early antigen activation in Raji cells at 100 mol ratio/32 pmol TPA relative to control; values are per cent of control.
In assay [6] the test system is Mus musculus. Nature of the assay: Inhibition of DMBA initiated TPA-induced skin tumor promotion in mouse at 85 nmol after 20 weeks by in vivo two-stage carcinogenesis test. Type of assay: functional, organism-based.

On to `C=C(CCC(C(=O)O)[C@H]1[C@H](O)C[C@@]2(C)C3=CC[C@H]4C(C)(C)C(=O)CC[C@]4(C)C3=CC[C@]12C)C(C)(C)O` (some centres not stated), for which the results for the Activity in assay [1], in assay [2] and in assay [3] were 70%, 39.5% and 0%, respectively. Also, the “EBV-EA activation (% of control)” value in assay [4] is recorded as 91.7%; in assay [5], 65.3%.
As to `C=C(CCC(C(=O)O)[C@H]1CC[C@@]2(C)C3=CC[C@H]4C(C)(C)C(=O)CC[C@]4(C)C3=CC[C@]12C)C(C)C` (some centres not stated) [DEHYDROEBURICONIC ACID], the Activity was determined as 70% in assay [1], 43.9% in assay [2] and 9.5% in assay [3]. Further, the results for the “EBV-EA activation (% of control)” value in assay [4] and in assay [5] were 100% and 79.5%, respectively.
For `C=C(CC[C@@H](C(=O)O)[C@H]1[C@H](O)C[C@@]2(C)C3=C(CC[C@]12C)[C@@]1(C)CC[C@H](OC(C)=O)C(C)(C)[C@@H]1CC3)C(C)C` [PACHYMIC ACID] the same measures were 70%, 24.7%, 0%, 96.5% and 71.6%.
In the case of `C=C(CC[C@@H](C(=O)O)[C@H]1CC[C@@]2(C)C3=CC[C@H]4C(C)(C)[C@@H](O)CC[C@]4(C)C3=CC[C@]12C)C(C)C` [DEHYDROEBURICOIC ACID], the Activity in assay [1] is 70%; in assay [2] it was 45.1%; in assay [3], 8.7%. Further, the “EBV-EA activation (% of control)” value in assay [4] worked out at 100%; in assay [5], 74.9%.
On to `C=C(C)[C@@H]1CC=C2C(=CC[C@]3(C)[C@@H](C(CCC(=C)C(C)(C)O)C(=O)O)[C@H](O)C[C@@]23C)[C@@]1(C)CCC(=O)O` (some centres not stated) [PORICOIC ACID D], for which the Activity in assay [1] is 70%; in assay [2], 15.3%; in assay [3], 0%. In addition, the “EBV-EA activation (% of control)” value worked out at 81.5% in assay [4] and 56.1% in assay [5].
For `C=C(CCC(C(=O)O)[C@H]1CC[C@@]2(C)C3=CC[C@@H](C(=C)C)[C@](C)(CCC(=O)OC)C3=CC[C@]12C)C(C)C` (some centres not stated) [PORICOIC ACID CM] the same measures were 70%, 37.2%, 0%, 87.6% and 63.4%.
`C=C(C)[C@@H]1CCC2=C(CC[C@]3(C)[C@@H](C(CCC(=C)C(C)(C)O)C(=O)O)[C@H](O)C[C@@]23C)[C@@]1(C)CCC(=O)O` (some centres not stated) [25-HYDROXYPORICOIC ACID H]: the Activity is reported as 70% in assay [1], 16.7% in assay [2] and 0% in assay [3]. Besides, the “EBV-EA activation (% of control)” value in assay [4] amounted to 82.8%; in assay [5], 57.5%.
The matching figures for `CC(C)=CCCC(C(=O)O)[C@H]1CC[C@@]2(C)C3=CC[C@H]4C(C)(C)C(=O)CC[C@]4(C)C3=CC[C@]12C` (some centres not stated) [DEHYDROTRAMETENONIC ACID]: 70%, 30.1%, 0%, 94.2% and 71%.
As for `CC1=C(/C=C/C(C)=C/C=C/C(C)=C/C=C/C=C(C)/C=C/C=C(C)/C=C/C2=C(C)CCCC2(C)C)C(C)(C)CCC1` [BETA CAROTENE], the Activity stood at 70% in assay [1], 34.2% in assay [2] and 8.6% in assay [3]. In addition, the “EBV-EA activation (% of control)” value was 100% in assay [4] and 82.1% in assay [5].
Regarding `CC(C)=CCCC(C(=O)O)[C@H]1CC[C@@]2(C)C3=CC[C@H]4C(C)(C)[C@@H](O)CC[C@]4(C)C3=CC[C@]12C` (some centres not stated), the figures for the Activity in assay [1], in assay [2] and in assay [3] were 70%, 45.3% and 9.2%, respectively. Besides, the “EBV-EA activation (% of control)” value in assay [4] is reported as 100%; in assay [5], 79.1%.
Turning to `C=C(CC[C@@H](C(=O)O)[C@H]1CC[C@@]2(C)C3=C(CC[C@]12C)[C@@]1(C)CC[C@H](O)C(C)(C)[C@@H]1CC3)C(C)C` [EBURICOIC ACID], the Activity in assay [1] is reported as 70%; in assay [2] it was 45.8%; in assay [3], 9.1%. Further, the results for the “EBV-EA activation (% of control)” value in assay [4] and in assay [5] were 100% and 75.3%, respectively.
For `C=C(CC[C@@H](C(=O)O)[C@H]1[C@H](O)C[C@@]2(C)C3=CC[C@@H](C(=C)C)[C@](C)(CCC(=O)OC)C3=CC[C@]12C)C(C)C` [PORICOIC ACID AM] the same measures were 70%, 9.6%, 0%, 81.8% and 57.8%.
As for `C=C(CCC(C(=O)O)[C@H]1[C@H](O)[C@H](O)[C@@]2(C)C3=CC[C@H]4C(C)(C)[C@@H](O)CC[C@]4(C)C3=CC[C@]12C)C(C)C` (some centres not stated), the Activity in assay [1] is 70%; in assay [2], 22.5%; in assay [3] it was 0%. Also, the “EBV-EA activation (% of control)” value in assay [4] turned out to be 91%; in assay [5], 70%.
As to `C=C(C)[C@@H]1CC=C2C(=CC[C@]3(C)[C@@H](C(CCC=C(C)C)C(=O)O)CC[C@@]23C)[C@@]1(C)CCC(=O)O` (some centres not stated) [16-DEOXYPORICOIC ACID B], the Activity turned out to be 70% in assay [1], 19.3% in assay [2] and 0% in assay [3]. Besides, in assay [6], the outcome was Active. Also, the “EBV-EA activation (% of control)” value in assay [4] is 90%; in assay [5], 65%.
For `C=C(C)[C@@H]1CC=C2C(=CC[C@]3(C)[C@@H]([C@@H](CCC(=C)C(C)(C)O)C(=O)O)[C@H](O)C[C@@]23C)[C@@]1(C)CCC(=O)OC` [PORICOIC ACID DM], the Activity stood at 70% in assay [1], 18.1% in assay [2] and 0% in assay [3]. Moreover, the figures for the “EBV-EA activation (% of control)” value in assay [4] and in assay [5] were 86.3% and 59%, respectively.
For `C=C(CCC(C(=O)O)[C@H]1[C@H](O)C[C@@]2(C)[C@]34C=C[C@@]5(OO3)C(C)(C)[C@@H](O)CC[C@]5(C)C4=CC[C@]12C)C(C)C` (some centres not stated) the same measures were 60%, 17.4%, 0%, 83.6% and 57.8%.
Turning to `C=C(CC[C@@H](C(=O)O)[C@H]1CC[C@@]2(C)C3=CC[C@@H](C(=C)C)[C@](C)(CCC(=O)O)C3=CC[C@]12C)C(C)C` [PORICOIC ACID C], the Activity in assay [1] is 70%; in assay [2] it was 21.1%; in assay [3], 0%. Moreover, in assay [6], the outcome was Active. The “EBV-EA activation (% of control)” value in assay [4] came out at 91.7%; in assay [5], 67.2%.
Regarding `C=C(CCC(C(=O)O)[C@H]1[C@H](O)C[C@@]2(C)C3=CC[C@H]4C(C)(C)[C@@H](OC(C)=O)CC[C@]4(C)C3=CC[C@]12C)C(C)C` (some centres not stated) [DEHYDROPACHYMIC ACID], the figures for the Activity in assay [1], in assay [2] and in assay [3] were 70%, 28.1% and 0%, respectively. In addition, the “EBV-EA activation (% of control)” value in assay [4] is given as 95.1%; in assay [5], 72.4%.
